Assay results pooled from the literature.
Each line is one published result; the experiments were not run side by side.
PTGS2: Prostaglandin G/H synthase 2 (PTGS2, Homo sapiens, UniProt P35354)
Penicillin-binding protein 2X: Penicillin-binding protein 2X (Streptococcus pneumoniae R6, UniProt P59676)

Compound | target | assay | conditions | endpoint | value
CCCCC/C=C\C/C=C\C/C=C\C/C=C\CCCC(=O)OC(CO)CO | Fatty acid-binding protein 5-ANS (Mus musculus, UniProt Q05816) | ligand displacement, fluorescence |  | Ki | 1 µM
COc1cc2c(cc1OC)CN(CCc1ccc(NC(=O)c3cccc4c(=O)c5cccc(OC)c5[nH]c34)cc1)CC2 | Alpha-1D adrenergic receptor (ADRA1D, Homo sapiens, UniProt P25100) | cell-free assay |  | Ki | 0.144 µM
C=CCOc1ccc(C(=O)/C=C/c2cccc(F)c2)c(OS(=O)(=O)c2ccc(F)cc2)c1I | PTGS2 | enzyme activity, inhibitor |  | IC50 | 18.6 µM
COc1ccc2cc3[n+](cc2c1OC)CCc1cc2c(cc1-3)OCO2 | Zinc finger protein GLI1 (GLI1, Homo sapiens, UniProt P08151) | binding, SPR |  | Kd | ~0.652 µM
C=CCOc1ccc(C(=O)/C=C/c2ccc(OC)cc2)c(OS(=O)(=O)c2ccc(F)cc2)c1I | PTGS2 | enzyme activity, inhibitor |  | IC50 | 28.9 µM
CC(C)(C)CNCc1nc2ccccc2n1CCOc1ccccc1 | Penicillin-binding protein 2X | binding, MST |  | Kd | 115 µM
Cn1c(=O)n(CCCCN2CCC3(CC2)OCc2ccccc23)c2ccccc21 | Sigma non-opioid intracellular receptor 1 (SIGMAR1, Cavia porcellus, UniProt Q60492) | ligand displacement, radioligand | cell membranes | Ki | 0.0141 µM
Fc1c(F)c(F)c(OCCn2c(CNCC34CC5CC(CC(C5)C3)C4)nc3ccccc32)c(F)c1F | Penicillin-binding protein 2X | binding, MST |  | Kd | 70 µM
CN1CC[C@@]2(C)c3cc(OC(=O)Nc4ccccc4)ccc3N(C)[C@@H]12 | Retinal dehydrogenase 2 (ALDH1A2, Homo sapiens, UniProt O94788) | enzyme activity, inhibitor, fluorescence | 15 min, pH 7.5 | IC50 | < 10 µM
